How the values were obtained:
[1] = Dose normalized AUC (0 to t) in dog at 0.9 mg/kg, po; type: ADME, organism-based, Canis lupus familiaris; conditions: in vivo
[2] = Volume of distribution at steady state in Sprague-Dawley rat at 1 mg/kg, iv or 2 mg/kg, po by LC/MS/MS analysis; type: ADME, organism-based; conditions: in vivo, read-out: Vdss
[3] = AUC (0 to t) in dog at 30 mg/kg, po; type: ADME, organism-based, Canis lupus familiaris; conditions: in vivo
[4] = AUC (0 to t) in rat at 98 mg/kg, po; type: ADME, organism-based; conditions: in vivo
[5] = AUC (0 to t) in dog at 0.9 mg/kg, po; type: ADME, organism-based, Canis lupus familiaris; conditions: in vivo
[6] = target: Transient receptor potential cation channel subfamily V member 4 (Rattus norvegicus, UniProt Q9ERZ8); experiment: Antagonist activity at rat TRPV4 expressed in BHK/AC9 cells assessed as inhibition of GSK634775-induced […] pre-incubated for 10 mins followed by agonist addition by Fluo-4-AM dye-based FLIPR assay; type: cell-based
Chain of Transient receptor potential cation channel subfamily V member 4 (Q9ERZ8 whole entry): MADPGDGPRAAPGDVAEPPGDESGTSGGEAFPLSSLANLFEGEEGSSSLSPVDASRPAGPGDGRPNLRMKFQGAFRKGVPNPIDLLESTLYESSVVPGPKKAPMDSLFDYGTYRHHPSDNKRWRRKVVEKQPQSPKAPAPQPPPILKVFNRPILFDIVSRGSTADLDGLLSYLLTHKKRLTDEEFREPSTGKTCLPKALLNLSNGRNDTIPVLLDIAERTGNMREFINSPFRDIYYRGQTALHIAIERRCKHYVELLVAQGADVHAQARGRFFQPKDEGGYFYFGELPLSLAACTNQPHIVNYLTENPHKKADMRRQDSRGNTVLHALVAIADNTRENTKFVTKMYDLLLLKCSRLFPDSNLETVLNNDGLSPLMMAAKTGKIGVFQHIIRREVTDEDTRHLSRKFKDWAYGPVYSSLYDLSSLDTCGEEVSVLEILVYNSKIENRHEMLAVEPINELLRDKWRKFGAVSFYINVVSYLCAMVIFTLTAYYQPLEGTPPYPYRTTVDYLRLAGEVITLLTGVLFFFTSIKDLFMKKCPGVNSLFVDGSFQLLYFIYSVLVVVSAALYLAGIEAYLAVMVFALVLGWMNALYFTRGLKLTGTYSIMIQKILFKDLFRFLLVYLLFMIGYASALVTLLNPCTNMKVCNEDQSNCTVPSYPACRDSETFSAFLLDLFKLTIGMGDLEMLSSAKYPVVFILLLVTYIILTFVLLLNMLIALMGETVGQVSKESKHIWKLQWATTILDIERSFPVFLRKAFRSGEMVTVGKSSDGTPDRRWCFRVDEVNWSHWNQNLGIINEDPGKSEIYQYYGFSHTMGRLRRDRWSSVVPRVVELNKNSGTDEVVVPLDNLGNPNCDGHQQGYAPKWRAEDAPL

[7] = target: Transient receptor potential cation channel subfamily A member 1 (Homo sapiens, UniProt O75762); experiment: Antagonist activity at TRPA1 (unknown origin)
Chain of Transient receptor potential cation channel subfamily A member 1 (O75762 whole entry, the tested form may be a part): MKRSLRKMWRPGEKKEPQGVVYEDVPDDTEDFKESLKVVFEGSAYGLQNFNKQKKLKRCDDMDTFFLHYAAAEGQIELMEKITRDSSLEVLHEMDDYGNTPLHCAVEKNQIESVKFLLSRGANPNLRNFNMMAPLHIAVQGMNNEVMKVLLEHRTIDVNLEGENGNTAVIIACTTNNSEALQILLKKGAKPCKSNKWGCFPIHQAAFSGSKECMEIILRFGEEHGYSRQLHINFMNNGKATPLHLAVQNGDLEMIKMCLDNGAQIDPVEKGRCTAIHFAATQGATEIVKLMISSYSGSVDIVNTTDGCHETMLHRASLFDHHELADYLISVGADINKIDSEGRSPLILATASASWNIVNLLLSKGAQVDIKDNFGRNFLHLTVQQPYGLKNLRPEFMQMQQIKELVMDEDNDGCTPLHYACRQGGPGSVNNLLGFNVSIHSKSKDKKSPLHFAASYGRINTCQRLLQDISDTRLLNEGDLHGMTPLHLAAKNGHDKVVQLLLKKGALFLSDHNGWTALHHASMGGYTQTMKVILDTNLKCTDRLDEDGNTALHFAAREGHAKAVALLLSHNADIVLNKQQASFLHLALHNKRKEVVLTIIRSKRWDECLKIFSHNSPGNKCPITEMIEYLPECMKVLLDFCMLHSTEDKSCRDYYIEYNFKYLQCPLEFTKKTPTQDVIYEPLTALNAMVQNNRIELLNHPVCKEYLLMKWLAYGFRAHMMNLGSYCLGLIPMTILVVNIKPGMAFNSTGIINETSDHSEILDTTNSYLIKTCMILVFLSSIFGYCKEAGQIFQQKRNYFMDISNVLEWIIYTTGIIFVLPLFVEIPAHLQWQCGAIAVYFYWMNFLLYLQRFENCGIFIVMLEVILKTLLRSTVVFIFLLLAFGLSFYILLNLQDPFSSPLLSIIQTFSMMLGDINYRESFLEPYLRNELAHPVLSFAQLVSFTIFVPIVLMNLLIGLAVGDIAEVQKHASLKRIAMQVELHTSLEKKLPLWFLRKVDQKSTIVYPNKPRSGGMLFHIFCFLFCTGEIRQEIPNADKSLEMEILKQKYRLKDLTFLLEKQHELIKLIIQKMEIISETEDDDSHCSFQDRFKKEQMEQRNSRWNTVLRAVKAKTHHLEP

Rattus norvegicus = experiment: Reversal of heart failure-induced pulmonary edema in Sprague-Dawley rat assessed as inhibition of GSK1016790A-induced increase in lung wet weight to body weight ratio at 0.21 ug/kg, iv bolus loading dose followed by 2.3 ug/kg/min, iv continuous infusion dose for 60 mins prior to agonist administration relative to control; type: functional
In short: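 Rats given vehicle or antagonist by i.v. infusion, then agonist GSK1016790A i.v. at 10 µg/kg/min for 10 min (100 µg/kg total). Edema scored as wet lung weight/body weight ratio against naïve animals; inhibition computed from the agonist response; mean ± SEM.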

[8] = Plasma concentration in Sprague-Dawley rat heart failure-induced pulmonary edema model at 0.02 ug/kg, iv bolus loading dose followed by 0.3 ug/kg/min, iv continuous infusion dose for 60 mins; type: ADME, organism-based; conditions: 2e-05 mg/kg
[9] = target: Transient receptor potential cation channel subfamily V member 1 (Homo sapiens, UniProt Q8NER1); experiment: Antagonist activity at TRPV1 (unknown origin)
Chain of Transient receptor potential cation channel subfamily V member 1 (Q8NER1 whole entry): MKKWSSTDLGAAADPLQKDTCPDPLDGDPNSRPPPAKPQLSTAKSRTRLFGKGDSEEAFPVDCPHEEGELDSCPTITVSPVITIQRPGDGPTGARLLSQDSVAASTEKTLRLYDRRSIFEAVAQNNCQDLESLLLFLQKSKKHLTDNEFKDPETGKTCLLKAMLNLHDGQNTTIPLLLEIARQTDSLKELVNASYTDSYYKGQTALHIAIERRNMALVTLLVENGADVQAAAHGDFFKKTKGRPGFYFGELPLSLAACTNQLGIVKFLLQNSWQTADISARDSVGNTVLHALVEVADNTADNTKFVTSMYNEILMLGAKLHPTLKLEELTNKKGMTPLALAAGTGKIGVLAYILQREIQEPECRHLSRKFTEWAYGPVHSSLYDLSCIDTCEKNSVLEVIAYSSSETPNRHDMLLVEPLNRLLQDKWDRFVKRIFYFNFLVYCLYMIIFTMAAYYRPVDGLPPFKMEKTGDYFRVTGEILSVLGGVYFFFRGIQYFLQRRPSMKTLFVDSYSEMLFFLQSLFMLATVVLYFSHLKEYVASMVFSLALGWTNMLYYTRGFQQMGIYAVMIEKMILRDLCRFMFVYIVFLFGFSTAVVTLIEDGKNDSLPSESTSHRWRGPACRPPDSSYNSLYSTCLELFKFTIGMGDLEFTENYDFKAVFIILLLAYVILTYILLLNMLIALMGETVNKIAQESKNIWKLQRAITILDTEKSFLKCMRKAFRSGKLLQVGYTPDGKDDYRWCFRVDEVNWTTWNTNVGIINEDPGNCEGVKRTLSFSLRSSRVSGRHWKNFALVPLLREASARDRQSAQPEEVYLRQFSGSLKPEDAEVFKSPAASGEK

[10] = AUC (0 to t) in rat at 2.4 mg/kg, po; type: ADME, organism-based; conditions: in vivo
[11] = Plasma concentration in Sprague-Dawley rat heart failure-induced pulmonary edema model at 0.21 ug/kg, iv bolus loading dose followed by 2.3 ug/kg/min, iv continuous infusion dose for 60 mins; type: ADME, organism-based
[12] = Permeability of the compound by PAMPA; type: ADME; conditions: read-out: permeability
TRPC3/TRPC6 = target: T1, TRPC3/TRPC6 (Homo sapiens, UniProt Q13507+Q9Y210); experiment: Antagonist activity at TRPC3/TRPC6 (unknown origin); type: protein-complex assay
T1 sequence (Q9Y210 whole entry): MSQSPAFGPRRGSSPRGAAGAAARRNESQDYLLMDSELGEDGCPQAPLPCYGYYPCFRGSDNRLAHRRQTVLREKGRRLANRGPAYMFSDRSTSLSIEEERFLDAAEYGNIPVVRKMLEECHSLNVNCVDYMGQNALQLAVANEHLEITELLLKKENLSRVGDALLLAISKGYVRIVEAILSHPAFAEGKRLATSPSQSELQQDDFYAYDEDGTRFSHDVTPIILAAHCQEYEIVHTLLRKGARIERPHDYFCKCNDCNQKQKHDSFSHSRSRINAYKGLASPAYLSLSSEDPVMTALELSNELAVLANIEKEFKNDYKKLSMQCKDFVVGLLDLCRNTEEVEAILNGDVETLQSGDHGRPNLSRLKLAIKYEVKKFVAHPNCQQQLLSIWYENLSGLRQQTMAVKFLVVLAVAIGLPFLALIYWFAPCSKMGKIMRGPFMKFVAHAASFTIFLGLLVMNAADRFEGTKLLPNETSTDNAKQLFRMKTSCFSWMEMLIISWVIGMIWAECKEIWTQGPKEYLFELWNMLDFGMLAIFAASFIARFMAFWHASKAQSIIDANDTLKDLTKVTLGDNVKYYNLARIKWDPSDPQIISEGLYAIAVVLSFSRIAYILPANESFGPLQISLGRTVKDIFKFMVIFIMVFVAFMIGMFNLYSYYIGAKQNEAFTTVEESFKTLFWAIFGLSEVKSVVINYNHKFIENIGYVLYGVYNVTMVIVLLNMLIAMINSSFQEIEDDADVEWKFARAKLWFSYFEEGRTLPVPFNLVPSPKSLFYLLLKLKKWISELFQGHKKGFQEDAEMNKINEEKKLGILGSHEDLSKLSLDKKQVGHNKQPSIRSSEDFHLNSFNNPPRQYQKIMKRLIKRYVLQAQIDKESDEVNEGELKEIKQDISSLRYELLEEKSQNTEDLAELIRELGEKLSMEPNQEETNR
T1 sequence (Q13507 whole entry): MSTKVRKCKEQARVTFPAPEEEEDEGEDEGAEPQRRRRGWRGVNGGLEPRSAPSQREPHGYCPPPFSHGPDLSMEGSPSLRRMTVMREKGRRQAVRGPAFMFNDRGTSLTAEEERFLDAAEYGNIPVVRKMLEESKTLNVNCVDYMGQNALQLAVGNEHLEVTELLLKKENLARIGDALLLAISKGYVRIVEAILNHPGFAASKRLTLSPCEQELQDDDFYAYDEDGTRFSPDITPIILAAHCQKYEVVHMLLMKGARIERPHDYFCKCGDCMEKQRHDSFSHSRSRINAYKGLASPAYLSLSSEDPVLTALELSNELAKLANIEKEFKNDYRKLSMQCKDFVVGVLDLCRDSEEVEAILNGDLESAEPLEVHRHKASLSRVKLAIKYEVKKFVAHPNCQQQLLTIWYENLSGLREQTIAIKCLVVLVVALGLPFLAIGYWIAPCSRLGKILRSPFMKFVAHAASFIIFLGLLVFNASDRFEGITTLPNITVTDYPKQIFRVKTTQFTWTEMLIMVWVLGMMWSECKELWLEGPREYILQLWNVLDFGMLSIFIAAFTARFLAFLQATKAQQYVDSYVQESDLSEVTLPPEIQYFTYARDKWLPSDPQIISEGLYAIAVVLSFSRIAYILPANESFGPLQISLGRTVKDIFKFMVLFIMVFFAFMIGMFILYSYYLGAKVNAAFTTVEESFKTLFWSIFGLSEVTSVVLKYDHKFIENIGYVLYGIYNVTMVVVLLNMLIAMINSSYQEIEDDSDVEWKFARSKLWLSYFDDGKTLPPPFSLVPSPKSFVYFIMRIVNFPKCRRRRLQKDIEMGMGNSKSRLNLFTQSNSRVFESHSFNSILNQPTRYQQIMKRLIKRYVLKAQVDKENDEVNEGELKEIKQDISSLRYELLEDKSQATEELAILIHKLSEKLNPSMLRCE

[13] = Dose normalized AUC (0 to t) in rat at 98 mg/kg, po; type: ADME, organism-based; conditions: in vivo
[14] = Clearance in Sprague-Dawley rat at 1 mg/kg, iv administered as 30 mins infusion by LC/MS/MS analysis; type: ADME, organism-based; conditions: in vivo
[15] = Fraction unbound in Sprague-Dawley rat heart failure-induced pulmonary edema model at 0.02 to 0.21 ug/kg, iv bolus loading dose followed by 0.3 to 2.3 ug/kg/min, iv continuous infusion dose for 60 mins; type: ADME, organism-based; conditions: in vivo
[16] = Dose normalized AUC (0 to t) in dog at 30 mg/kg, po; type: ADME, organism-based, Canis lupus familiaris; conditions: in vivo

`N#Cc1ccc(S(=O)(=O)N2C[C@H](S(=O)(=O)c3ccc(Cl)cc3)[C@](O)(CO)C2)c(Cl)c1` gave an AUCt/dose [1] of 2.9 kg·h/L, a Vd [2] of 4.5 L/kg and an AUC(0-t) [3] of 90000 ng·h/mL. It also gave an AUC(0-t) [4] of 40000 ng·h/mL, an AUC(0-t) [5] of 2500 ng·h/mL and an IC50 [6] of 0.004 µM. The IC50 [7] was > 30 µM, the “inhibition (INH)” value (Rattus norvegicus) was 99% and the concentration at 1 h [8] was 14 nM. For the same compound, the IC50 [9] was > 30 µM, the AUC(0-t) [10] was 1100 ng·h/mL and the concentration at 1 h [11] was 152 nM. For the same compound, the Papp [12] was 35 ×10⁻⁶ cm/s, the IC50 (TRPC3/TRPC6) was > 30 µM and the AUCt/dose [13] was 0.4 kg·h/L. The clearance [14] was 49 mL/min/kg, the fraction unbound at 1 h [15] was 0.042 and the AUCt/dose [16] was 3 kg·h/L.
